Activity calls are given as the source filed them. No cut-off for these calls is given here.
Tests used:
[1] = AUCt in Wistar rat at 10 mg/kg, po; type: ADME, organism-based; parameters: dose 10 mg/kg, route oral; settings: plasma
Procedure, shortened: (§1)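 Fasted male Wistar rats were dosed orally at 10 mg/kg in water for injection (10 mL/kg). Parameters come from the plasma concentration-time profile.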

[2] = molecular target: Histamine H1 receptor (Homo sapiens) (UniProt P35367); assay: Inhibition of histamine H1 receptor at 1 uM by radioligand displacement assay
Histamine H1 receptor (Homo sapiens), sequence (P35367 whole entry): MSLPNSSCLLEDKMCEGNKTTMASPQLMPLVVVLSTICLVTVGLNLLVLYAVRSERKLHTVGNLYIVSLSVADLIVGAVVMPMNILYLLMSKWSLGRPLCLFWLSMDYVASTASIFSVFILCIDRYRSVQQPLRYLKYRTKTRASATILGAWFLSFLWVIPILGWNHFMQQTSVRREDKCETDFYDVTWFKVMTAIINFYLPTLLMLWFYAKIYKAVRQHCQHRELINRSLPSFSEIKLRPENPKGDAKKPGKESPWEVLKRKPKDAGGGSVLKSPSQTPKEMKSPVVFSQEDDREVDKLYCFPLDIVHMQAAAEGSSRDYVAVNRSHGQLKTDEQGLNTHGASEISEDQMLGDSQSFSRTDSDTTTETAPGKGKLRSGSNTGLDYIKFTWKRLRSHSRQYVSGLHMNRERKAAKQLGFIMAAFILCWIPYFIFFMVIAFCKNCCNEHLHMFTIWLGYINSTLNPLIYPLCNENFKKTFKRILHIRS
Procedure, shortened: (§2)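 Single-concentration screen at 1 µM. Percent inhibition was measured by competitive displacement of each target's radioligand.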

[3] = molecular target: D(2) dopamine receptor (Homo sapiens) (UniProt P14416); assay: Inhibition of dopamine D2 receptor at 1 uM by radioligand displacement assay; procedure, shortened: as §2
D(2) dopamine receptor (Homo sapiens), sequence (P14416 whole entry): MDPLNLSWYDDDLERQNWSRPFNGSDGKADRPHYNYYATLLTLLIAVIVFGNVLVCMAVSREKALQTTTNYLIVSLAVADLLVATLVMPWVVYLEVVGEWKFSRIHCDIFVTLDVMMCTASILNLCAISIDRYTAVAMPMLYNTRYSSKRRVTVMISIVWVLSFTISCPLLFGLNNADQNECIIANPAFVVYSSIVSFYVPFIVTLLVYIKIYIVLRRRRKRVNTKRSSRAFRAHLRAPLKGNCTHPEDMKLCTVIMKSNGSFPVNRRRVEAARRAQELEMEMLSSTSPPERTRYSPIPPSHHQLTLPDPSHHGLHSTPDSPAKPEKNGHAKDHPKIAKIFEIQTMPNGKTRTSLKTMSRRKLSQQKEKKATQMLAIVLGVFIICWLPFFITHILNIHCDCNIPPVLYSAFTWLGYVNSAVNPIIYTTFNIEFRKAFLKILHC

[4] = molecular target: Sodium-dependent dopamine transporter (Homo sapiens) (UniProt Q01959); assay: Inhibition of DAT at 1 uM by radioligand displacement assay; procedure, shortened: as §2
Sodium-dependent dopamine transporter (Homo sapiens), sequence (Q01959 whole entry): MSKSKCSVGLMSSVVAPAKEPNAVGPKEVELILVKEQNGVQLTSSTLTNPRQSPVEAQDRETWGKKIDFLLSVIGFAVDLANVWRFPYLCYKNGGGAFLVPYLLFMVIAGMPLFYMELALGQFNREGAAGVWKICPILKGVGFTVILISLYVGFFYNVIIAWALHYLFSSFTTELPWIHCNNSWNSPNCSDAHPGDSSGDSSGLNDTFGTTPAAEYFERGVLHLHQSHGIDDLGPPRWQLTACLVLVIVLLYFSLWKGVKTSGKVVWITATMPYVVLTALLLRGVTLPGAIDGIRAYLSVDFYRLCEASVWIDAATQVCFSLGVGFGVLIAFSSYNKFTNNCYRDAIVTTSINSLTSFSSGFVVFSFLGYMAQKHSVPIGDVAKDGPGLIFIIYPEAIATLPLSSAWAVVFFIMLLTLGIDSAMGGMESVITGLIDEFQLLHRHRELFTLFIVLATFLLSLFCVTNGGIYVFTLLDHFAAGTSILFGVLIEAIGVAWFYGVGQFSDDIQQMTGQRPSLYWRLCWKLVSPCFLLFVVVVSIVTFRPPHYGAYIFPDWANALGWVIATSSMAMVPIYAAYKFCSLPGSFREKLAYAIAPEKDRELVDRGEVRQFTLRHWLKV

[5] = Tmax in Wistar rat at 10 mg/kg, po; type: ADME, organism-based; parameters: dose 10 mg/kg, route oral; settings: in vivo; procedure, shortened: as §1
[6] = molecular target: T1, Alpha-1B adrenergic receptor (Homo sapiens) (UniProt P35368); assay: Inhibition of adrenergic alpha1B receptor at 1 uM by radioligand displacement assay; procedure, shortened: as §2
T1 sequence (whole entry): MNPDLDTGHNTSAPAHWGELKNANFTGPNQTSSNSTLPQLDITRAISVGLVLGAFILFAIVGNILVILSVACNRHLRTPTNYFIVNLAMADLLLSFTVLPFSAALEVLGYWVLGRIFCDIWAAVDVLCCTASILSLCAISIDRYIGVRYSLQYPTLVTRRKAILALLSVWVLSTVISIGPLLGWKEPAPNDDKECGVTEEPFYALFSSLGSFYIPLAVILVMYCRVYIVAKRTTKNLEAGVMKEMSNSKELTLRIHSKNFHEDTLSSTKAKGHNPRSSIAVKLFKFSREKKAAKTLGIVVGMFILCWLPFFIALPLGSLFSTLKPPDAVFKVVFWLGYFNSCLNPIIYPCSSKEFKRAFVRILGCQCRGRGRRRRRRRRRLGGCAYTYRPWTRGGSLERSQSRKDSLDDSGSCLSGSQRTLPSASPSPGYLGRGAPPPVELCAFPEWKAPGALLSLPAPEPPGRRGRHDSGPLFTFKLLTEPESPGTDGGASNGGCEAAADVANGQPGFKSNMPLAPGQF

[7] = Apparent volume of distribution in Wistar rat at 5 to 10 mg/kg, iv; type: ADME, organism-based; parameters: dose 5-10 mg/kg, route intravenous; settings: in vivo, read-out: Vz
Procedure, shortened: (§3)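 Fasted male Wistar rats were dosed intravenously in water for injection at 2 mL/kg. Parameters come from the plasma profile.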

[8] = Half life in Wistar rat at 5 to 10 mg/kg, iv; type: ADME, organism-based; parameters: dose 5-10 mg/kg, route intravenous; settings: in vivo; procedure, shortened: as §3
[9] = molecular target: T2, 5-hydroxytryptamine receptor 3A (Homo sapiens) (UniProt P46098); assay: Inhibition of 5HT3 receptor at 1 uM by radioligand displacement assay; procedure, shortened: as §2
T2 sequence (whole entry): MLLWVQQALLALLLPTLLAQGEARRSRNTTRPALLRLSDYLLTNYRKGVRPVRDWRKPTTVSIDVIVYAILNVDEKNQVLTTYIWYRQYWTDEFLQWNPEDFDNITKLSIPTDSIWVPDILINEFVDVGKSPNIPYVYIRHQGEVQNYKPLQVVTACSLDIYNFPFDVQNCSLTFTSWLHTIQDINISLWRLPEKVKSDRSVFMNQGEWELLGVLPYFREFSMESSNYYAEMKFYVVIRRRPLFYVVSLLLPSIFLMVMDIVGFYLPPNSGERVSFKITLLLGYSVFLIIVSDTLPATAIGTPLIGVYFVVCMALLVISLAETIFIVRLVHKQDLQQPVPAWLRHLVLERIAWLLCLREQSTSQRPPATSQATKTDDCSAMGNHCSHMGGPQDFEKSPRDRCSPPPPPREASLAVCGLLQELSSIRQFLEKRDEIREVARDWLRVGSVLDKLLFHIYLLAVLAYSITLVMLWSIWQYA

[10] = molecular target: T3, 5-hydroxytryptamine receptor 6 (Homo sapiens, UniProt P50406); assay: Antagonist activity at recombinant human 5HT6 receptor expressed in CHO cells assessed as inhibition of 5HT-stimulated cAMP accumulation after 4 hrs by luciferase reporter gene assay; type: functional, cell-based
T3 sequence (P50406 whole entry): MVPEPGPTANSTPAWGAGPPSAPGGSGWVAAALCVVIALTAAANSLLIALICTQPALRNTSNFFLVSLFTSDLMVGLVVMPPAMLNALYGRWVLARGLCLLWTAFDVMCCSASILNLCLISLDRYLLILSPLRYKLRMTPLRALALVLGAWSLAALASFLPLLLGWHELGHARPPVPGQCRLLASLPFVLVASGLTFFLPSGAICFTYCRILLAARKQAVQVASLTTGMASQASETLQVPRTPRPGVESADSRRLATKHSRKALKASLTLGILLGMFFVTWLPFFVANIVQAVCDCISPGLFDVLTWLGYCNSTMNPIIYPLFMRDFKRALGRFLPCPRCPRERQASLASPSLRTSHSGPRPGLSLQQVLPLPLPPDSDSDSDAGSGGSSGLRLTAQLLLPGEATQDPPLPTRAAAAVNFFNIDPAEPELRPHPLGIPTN
Procedure, shortened: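 Functional antagonism measured in a non-radioactive CHO cell-based assay as inhibition of 5-HT-stimulated cAMP accumulation. IC50 was derived from this inhibition, and Kb values were determined in the same cell-based format. IC50 and Kb are each the mean of two experiments.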

[11] = Cmax in Wistar rat at 10 mg/kg, po; type: ADME, organism-based; parameters: dose 10 mg/kg, route oral; settings: in vivo; procedure, shortened: as §1
[12] = molecular target: D(3) dopamine receptor (Homo sapiens) (UniProt P35462); assay: Inhibition of dopamine D3 receptor at 1 uM by radioligand displacement assay; procedure, shortened: as §2
[13] = molecular target: Cytochrome P450 3A4 (Homo sapiens, UniProt P08684); assay: Inhibition of CYP3A4 in human liver microsomes using midazolam as substrate after 5 mins in presence of NADPH; type: ADME, Microsome
[14] = molecular target: Cytochrome P450 2D6 (Homo sapiens, UniProt P10635); assay: Inhibition of CYP2D6 in human liver microsomes using dextromethorphan as substrate after 10 mins in presence of NADPH; type: ADME, Microsome
[15] = molecular target: hERG (KCNH2) (Homo sapiens, UniProt Q12809); assay: Inhibition of human ERG at 1 uM by radioligand displacement assay; procedure, shortened: as §2
hERG (KCNH2), sequence (Q12809 whole entry): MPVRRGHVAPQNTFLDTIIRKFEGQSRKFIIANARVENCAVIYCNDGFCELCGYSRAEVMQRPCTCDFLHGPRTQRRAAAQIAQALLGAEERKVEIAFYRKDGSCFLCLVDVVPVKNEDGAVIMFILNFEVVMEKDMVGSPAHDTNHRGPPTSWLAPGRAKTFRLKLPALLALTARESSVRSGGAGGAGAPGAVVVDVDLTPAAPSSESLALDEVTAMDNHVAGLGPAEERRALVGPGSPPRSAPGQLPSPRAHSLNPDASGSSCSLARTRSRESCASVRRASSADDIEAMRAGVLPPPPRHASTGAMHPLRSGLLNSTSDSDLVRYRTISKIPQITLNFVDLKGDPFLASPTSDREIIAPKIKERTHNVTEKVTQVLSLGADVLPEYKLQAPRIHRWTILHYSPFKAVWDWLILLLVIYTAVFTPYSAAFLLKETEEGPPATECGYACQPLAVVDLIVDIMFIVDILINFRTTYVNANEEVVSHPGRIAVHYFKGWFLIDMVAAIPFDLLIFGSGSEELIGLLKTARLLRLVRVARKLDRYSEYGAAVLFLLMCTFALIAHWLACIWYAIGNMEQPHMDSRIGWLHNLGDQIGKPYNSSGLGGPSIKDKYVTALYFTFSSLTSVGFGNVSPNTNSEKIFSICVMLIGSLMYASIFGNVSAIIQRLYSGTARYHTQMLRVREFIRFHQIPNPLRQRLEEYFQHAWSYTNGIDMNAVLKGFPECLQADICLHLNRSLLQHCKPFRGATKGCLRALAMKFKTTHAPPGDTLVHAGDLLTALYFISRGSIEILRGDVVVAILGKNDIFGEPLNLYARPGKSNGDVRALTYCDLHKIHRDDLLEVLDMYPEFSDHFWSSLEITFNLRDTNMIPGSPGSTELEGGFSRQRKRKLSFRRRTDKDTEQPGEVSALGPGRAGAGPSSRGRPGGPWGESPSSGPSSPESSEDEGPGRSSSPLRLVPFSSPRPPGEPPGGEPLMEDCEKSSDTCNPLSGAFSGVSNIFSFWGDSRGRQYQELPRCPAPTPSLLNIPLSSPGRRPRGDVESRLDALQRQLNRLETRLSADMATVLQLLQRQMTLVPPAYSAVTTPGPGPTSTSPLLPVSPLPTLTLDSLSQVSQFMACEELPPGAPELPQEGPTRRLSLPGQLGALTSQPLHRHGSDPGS

[16] = molecular target: 5-hydroxytryptamine receptor 2A (Homo sapiens) (UniProt P28223); assay: Inhibition of 5HT2A receptor at 1 uM by radioligand displacement assay; procedure, shortened: as §2
5-hydroxytryptamine receptor 2A (Homo sapiens), sequence (P28223 whole entry): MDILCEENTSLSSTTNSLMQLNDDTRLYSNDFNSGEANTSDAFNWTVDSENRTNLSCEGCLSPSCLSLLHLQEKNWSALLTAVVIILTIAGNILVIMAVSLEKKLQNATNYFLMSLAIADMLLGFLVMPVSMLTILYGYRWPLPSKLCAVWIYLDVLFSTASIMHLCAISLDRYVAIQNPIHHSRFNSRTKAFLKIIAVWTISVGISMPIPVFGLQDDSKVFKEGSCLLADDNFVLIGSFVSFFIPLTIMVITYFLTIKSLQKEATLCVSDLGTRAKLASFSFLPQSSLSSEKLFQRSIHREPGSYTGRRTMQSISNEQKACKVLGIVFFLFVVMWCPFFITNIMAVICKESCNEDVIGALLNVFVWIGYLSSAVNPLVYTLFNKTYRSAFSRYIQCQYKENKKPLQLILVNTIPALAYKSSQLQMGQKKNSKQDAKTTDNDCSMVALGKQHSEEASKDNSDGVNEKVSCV

[17] = molecular target: T3, 5-hydroxytryptamine receptor 6; assay: Antagonist activity at recombinant human 5HT6 receptor expressed in CHO cells assessed as inhibition of 5HT-stimulated cAMP accumulation after 4 hrs by luciferase reporter gene assay relative to control; type: functional, cell-based
[18] = molecular target: Sodium-dependent serotonin transporter (Homo sapiens) (UniProt P31645); assay: Inhibition of SERT at 1 uM by radioligand displacement assay; procedure, shortened: as §2
Sodium-dependent serotonin transporter (Homo sapiens), sequence (P31645 whole entry, looked up): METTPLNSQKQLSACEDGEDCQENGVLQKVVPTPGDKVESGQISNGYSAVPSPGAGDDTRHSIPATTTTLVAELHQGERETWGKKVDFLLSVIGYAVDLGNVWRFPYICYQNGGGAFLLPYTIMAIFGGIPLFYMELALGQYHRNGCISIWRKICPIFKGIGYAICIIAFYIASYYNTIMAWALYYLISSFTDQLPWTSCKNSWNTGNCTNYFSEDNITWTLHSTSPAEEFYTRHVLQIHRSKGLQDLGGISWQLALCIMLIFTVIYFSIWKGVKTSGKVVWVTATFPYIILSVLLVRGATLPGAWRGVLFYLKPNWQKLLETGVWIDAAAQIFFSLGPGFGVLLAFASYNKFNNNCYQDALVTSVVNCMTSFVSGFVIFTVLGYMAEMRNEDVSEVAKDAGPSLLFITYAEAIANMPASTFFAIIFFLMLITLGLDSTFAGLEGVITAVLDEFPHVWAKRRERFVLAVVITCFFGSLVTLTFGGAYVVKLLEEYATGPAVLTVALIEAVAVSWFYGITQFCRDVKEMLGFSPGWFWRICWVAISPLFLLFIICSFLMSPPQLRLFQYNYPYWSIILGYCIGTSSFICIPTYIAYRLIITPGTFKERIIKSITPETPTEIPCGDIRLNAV

[19] = molecular target: T3, 5-hydroxytryptamine receptor 6; assay: Displacement of [3H]-LSD from cloned human 5HT6 receptor expressed in HEK293 cells; type: cell-based
Procedure, shortened: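 Human recombinant 5-HT6 receptor expressed in HEK293 cells. Radioligand [3H]-LSD (60–80 Ci/mmol) at 1.5 nM final. Methiothepin mesylate defined non-specific binding and served as reference. Ki values are the average of duplicate determinations, run under a contract lab's standard protocol.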

[20] = Drug metabolism in Wistar rat liver microsomes at 2.5 uM after 0.5 hrs; type: ADME, Microsome; settings: read-out: Drug metabolism
[21] = molecular target: Sodium-dependent noradrenaline transporter (Homo sapiens) (UniProt P23975); assay: Inhibition of NET at 1 uM by radioligand displacement assay; procedure, shortened: as §2
Sodium-dependent noradrenaline transporter (Homo sapiens), sequence (P23975 whole entry): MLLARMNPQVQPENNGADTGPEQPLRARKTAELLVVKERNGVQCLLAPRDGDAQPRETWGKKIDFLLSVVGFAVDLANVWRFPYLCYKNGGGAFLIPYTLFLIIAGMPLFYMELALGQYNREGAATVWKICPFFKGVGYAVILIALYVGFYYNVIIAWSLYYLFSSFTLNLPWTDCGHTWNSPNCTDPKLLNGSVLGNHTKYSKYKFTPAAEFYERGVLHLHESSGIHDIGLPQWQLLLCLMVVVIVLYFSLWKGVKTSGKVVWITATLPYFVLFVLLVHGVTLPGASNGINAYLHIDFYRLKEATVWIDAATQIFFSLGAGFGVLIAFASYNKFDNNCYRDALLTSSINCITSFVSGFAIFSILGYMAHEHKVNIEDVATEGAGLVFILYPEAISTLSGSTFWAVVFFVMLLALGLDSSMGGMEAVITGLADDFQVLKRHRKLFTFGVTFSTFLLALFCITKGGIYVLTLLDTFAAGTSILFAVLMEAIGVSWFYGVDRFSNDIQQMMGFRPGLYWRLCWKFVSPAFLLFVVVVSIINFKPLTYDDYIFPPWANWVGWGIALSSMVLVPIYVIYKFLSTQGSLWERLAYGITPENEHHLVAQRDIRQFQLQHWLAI

[22] = Oral bioavailability in Wistar rat at 10 mg/kg; type: ADME, organism-based; settings: in vivo; procedure, shortened: as §1
[23] = Clearance in Wistar rat at 5 to 10 mg/kg, iv; type: ADME, organism-based; parameters: dose 5-10 mg/kg, route intravenous; settings: in vivo; procedure, shortened: as §3
[24] = Drug metabolism in human liver microsomes at 2.5 uM after 0.5 hrs; type: ADME, Microsome; settings: read-out: Drug metabolism
[25] = system: Rattus norvegicus; assay: Cognitive enhancing effect in Wistar rat assessed as reversal of time delay-induced memory deficit at 10 mg/kg, po after 60 mins by object recognition test; type: functional, organism-based; parameters: dose 10 mg/kg
Procedure, shortened: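 Object recognition task in rats. Drug or vehicle (PEG 400 50% v/v, 1 mL/kg) was given orally 60 min before testing, at 10 mg/kg. n = 6–9 per group.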

[26] = Ratio of drug level in brain to plasma at steady state in Wistar rat at 10 mg/kg, po after 1 hr; type: ADME, organism-based; parameters: dose 10 mg/kg, route oral; settings: read-out: BPR
[27] = Half life in Wistar rat at 10 mg/kg, po; type: ADME, organism-based; parameters: dose 10 mg/kg, route oral; settings: in vivo; procedure, shortened: as §1

Compound	AUC(0-t) [1] [ng·h/mL]	inhibition [2] [%]	inhibition [3] [%]	inhibition [4] [%]	Tmax [5] [h]	inhibition [6] [%]	Vd [7] [L/kg]	half-life [8] [h]	inhibition [9] [%]	IC50 [10] [nM]	Kb [10] [nM]	Cmax [11] [ng/mL]	inhibition [12] [%]	IC50 [14] [nM]	inhibition [16] [%]	Imax [17] [%]	inhibition [18] [%]	Ki [19] [nM]	inhibition [21] [%]	inhibition at 1 µM [15] [%]	also measured
CN1CCN(Cc2cccc3c2c(Cl)cn3S(=O)(=O)c2cccc(Cl)c2)CC1	–	9.33	12.9	20.4	–	0.78	–	–	19.9	–	–	–	28.5	–	17.7	–	1.51	–	13.5	20.2	–
O=S(=O)(c1ccccc1Br)n1ccc2c(CN3CCNCC3)cccc21	–	9.82	12.8	5.23	–	1.13	–	–	18	–	–	–	8.31	–	18.7	–	8.47	2.82	6.28	24.5	–
CN1CCN(Cc2cccc3c2ccn3S(=O)(=O)c2ccccc2Br)CC1	217	9.48	11.1	3.66	1.83	2.26	32.6	1.76	18.8	135	0.59	60	27.8	19500	24	100	4.62	–	10.8	15.8	Activity [25]: Active; Kp at 1 h [26]: 20.3; half-life [27]: 3.17 h; metabolised at 0.5 h, 2.5 µM [20]: 100%; bioavailability [22]: 29%; clearance [23]: 220 mL/min/kg; metabolised at 0.5 h, 2.5 µM [24]: 90%

Now from value to compound, other results behind:

AUC(0-t) [1] [ng·h/mL]	inhibition [2] [%]	inhibition [3] [%]	inhibition [4] [%]	Tmax [5] [h]	inhibition [6] [%]	Vd [7] [L/kg]	half-life [8] [h]	inhibition [9] [%]	IC50 [10] [nM]	Kb [10] [nM]	Cmax [11] [ng/mL]	inhibition [12] [%]	IC50 [14] [nM]	inhibition [16] [%]	Imax [17] [%]	inhibition [18] [%]	Ki [19] [nM]	inhibition [21] [%]	Compound	inhibition at 1 µM [15] [%]	also measured
23	10.1	7.26	3.92	1.08	0.99	19.4	1.53	6.73	234	1.02	7.6	22.6	16800	10.9	99	2.85	3.24	10.2	CN1CCN(Cc2cccc3c2ccn3S(=O)(=O)c2ccccc2)CC1	21.1	IC50 [13]: 30500 nM; metabolised at 0.5 h, 2.5 µM [20]: 100%; bioavailability [22]: 2%; clearance [23]: 152 mL/min/kg; metabolised at 0.5 h, 2.5 µM [24]: 47%
–	2.38	5.01	3.53	–	2.17	–	–	8.93	–	–	–	35.7	–	19.3	–	5.27	–	6.78	CN1CCN(Cc2cccc3c2c(Br)cn3S(=O)(=O)c2ccccc2)CC1	23	–

Reference: ChEMBL document CHEMBL2203006, “Design, synthesis and pharmacological evaluation of 4-(piperazin-1-yl methyl)-N₁-arylsulfonyl indole derivatives as 5-HT₆ receptor ligands” (Bioorg Med Chem Lett, 2012)
